Results from ChEMBL document CHEMBL4152188, “Design, synthesis and biological evaluation of C(4) substituted monobactams as antibacterial agents against multidrug-resistant Gram-negative bacteria” (Eur J Med Chem, 2018).
Values after ≈ are worked out from the molar mass of the structure shown.

Key:
[1] = test system: Pseudomonas aeruginosa; test: Selectivity index, ratio of MIC for against IMP-4 producing Pseudomonas aeruginosa isolate 209471 to MIC for against IMP-4 producing Pseudomonas aeruginosa isolate 209471 in presence of BPL; assay type: functional
[2] = test system: Pseudomonas aeruginosa; test: Antibacterial activity against IMP-4 producing Pseudomonas aeruginosa isolate 207272 after 18 hrs in presence of BPL by CLSI broth microdilution method; assay type: functional; conditions: isolate 207272, 18 h
Outline: (§1)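 CLSI broth microdilution against clinical isolates (ESBL E. coli, KPC-2 MDR K. pneumoniae, IMP-4 MDR P. aeruginosa; five per species). Iron limitation: Mueller-Hinton broth supplemented with 16 mg/liter 2,2'-bipyridyl to complex iron and induce iron uptake systems. Read-out: MIC.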

[3] = test system: Pseudomonas aeruginosa; test: Antibacterial activity against IMP-4 producing Pseudomonas aeruginosa isolate 209471 after 18 hrs in presence of BPL by CLSI broth microdilution method; assay type: functional; conditions: isolate 209471, 18 h; outline: as §1
[4] = test system: Escherichia coli; test: Antibacterial activity against extended-spectrum beta-lactamase producing Escherichia coli isolate 208687 after 18 hrs in presence of BPL by CLSI broth microdilution method; assay type: functional; conditions: isolate 208687, 18 h; outline: as §1
[5] = Elimination half life in mouse liver microsomes at 0.1 uM pre-incubated with compound followed by NADPH addition and measured after 60 mins by LC-MS/MS analysis; assay type: ADME, microsome; conditions: read-out: beta t1/2
[6] = test system: Escherichia coli; test: Selectivity index, ratio of MIC for against Escherichia coli isolate 210737 to MIC for Escherichia coli isolate 210737 in presence of BPL; assay type: functional
[7] = test system: Pseudomonas aeruginosa; test: Antibacterial activity against IMP-4 producing Pseudomonas aeruginosa isolate 207272 after 18 hrs by CLSI broth microdilution method; assay type: functional; conditions: isolate 207272, 18 h
[8] = test system: Klebsiella pneumoniae; test: Antibacterial activity against KPC-2 producing Klebsiella pneumoniae isolate 209735 after 18 hrs by CLSI broth microdilution method; assay type: functional; conditions: isolate 209735, 18 h
[9] = test system: Escherichia coli; test: Antibacterial activity against extended-spectrum beta-lactamase producing Escherichia coli isolate 208687 after 18 hrs by CLSI broth microdilution method; assay type: functional; conditions: isolate 208687, 18 h
[10] = test system: Klebsiella pneumoniae; test: Antibacterial activity against KPC-2 producing Klebsiella pneumoniae isolate 209632 after 18 hrs in presence of BPL by CLSI broth microdilution method; assay type: functional; conditions: isolate 209632, 18 h; outline: as §1
[11] = test system: Pseudomonas aeruginosa; test: Antibacterial activity against IMP-4 producing Pseudomonas aeruginosa isolate 209471 after 18 hrs by CLSI broth microdilution method; assay type: functional; conditions: isolate 209471, 18 h
[12] = test system: Klebsiella pneumoniae; test: Antibacterial activity against KPC-2 producing Klebsiella pneumoniae isolate 209632 after 18 hrs by CLSI broth microdilution method; assay type: functional; conditions: isolate 209632, 18 h
[13] = test system: Klebsiella pneumoniae; test: Antibacterial activity against KPC-2 producing Klebsiella pneumoniae isolate 212229 after 18 hrs in presence of BPL by CLSI broth microdilution method; assay type: functional; conditions: isolate 212229, 18 h; outline: as §1
[14] = test system: Klebsiella pneumoniae; test: Antibacterial activity against KPC-2 producing Klebsiella pneumoniae isolate 212423 after 18 hrs by CLSI broth microdilution method; assay type: functional; conditions: isolate 212423, 18 h
[15] = test system: Escherichia coli; test: Selectivity index, ratio of MIC for against extended-spectrum beta-lactamase producing Escherichia coli isolate 106342 to MIC for extended-spectrum beta-lactamase producing Escherichia coli isolate 106342 in presence of BPL; assay type: functional
[16] = test system: Pseudomonas aeruginosa; test: Selectivity index, ratio of MIC for against IMP-4 producing Pseudomonas aeruginosa isolate 212886 to MIC for against IMP-4 producing Pseudomonas aeruginosa isolate 212886 in presence of BPL; assay type: functional
[17] = test system: Escherichia coli; test: Antibacterial activity against extended-spectrum beta-lactamase producing Escherichia coli isolate 106342 after 18 hrs in presence of BPL by CLSI broth microdilution method; assay type: functional; conditions: isolate 106342, 18 h; outline: as §1
[18] = test system: Escherichia coli; test: Antibacterial activity against extended-spectrum beta-lactamase producing Escherichia coli isolate 209285 after 18 hrs by CLSI broth microdilution method; assay type: functional; conditions: isolate 209285, 18 h
[19] = Elimination half life in human liver microsomes at 0.1 uM pre-incubated with compound followed by NADPH addition and measured after 60 mins by LC-MS/MS analysis; assay type: ADME, microsome; conditions: read-out: beta t1/2
[20] = test system: Klebsiella pneumoniae; test: Antibacterial activity against KPC-2 producing Klebsiella pneumoniae isolate 212423 after 18 hrs in presence of BPL by CLSI broth microdilution method; assay type: functional; conditions: isolate 212423, 18 h; outline: as §1
[21] = test system: Pseudomonas aeruginosa; test: Selectivity index, ratio of MIC for against IMP-4 producing Pseudomonas aeruginosa isolate 208247 to MIC for against IMP-4 producing Pseudomonas aeruginosa isolate 208247 in presence of BPL; assay type: functional
[22] = test system: Escherichia coli; test: Antibacterial activity against extended-spectrum beta-lactamase producing Escherichia coli isolate 106342 after 18 hrs by CLSI broth microdilution method; assay type: functional; conditions: isolate 106342, 18 h
[23] = test system: Klebsiella pneumoniae; test: Selectivity index, ratio of MIC for against KPC-2 producing Klebsiella pneumoniae isolate 212232 to MIC for against KPC-2 producing Klebsiella pneumoniae isolate 212232 in presence of BPL; assay type: functional
[24] = test system: Klebsiella pneumoniae; test: Antibacterial activity against KPC-2 producing Klebsiella pneumoniae isolate 212232 after 18 hrs in presence of BPL by CLSI broth microdilution method; assay type: functional; conditions: isolate 212232, 18 h; outline: as §1
[25] = test system: Klebsiella pneumoniae; test: Antibacterial activity against KPC-2 producing Klebsiella pneumoniae isolate 212232 after 18 hrs by CLSI broth microdilution method; assay type: functional; conditions: isolate 212232, 18 h
[26] = test system: Pseudomonas aeruginosa; test: Antibacterial activity against IMP-4 producing Pseudomonas aeruginosa isolate 209321 after 18 hrs in presence of BPL by CLSI broth microdilution method; assay type: functional; conditions: isolate 209321, 18 h; outline: as §1
[27] = test system: Escherichia coli; test: Selectivity index, ratio of MIC for against extended-spectrum beta-lactamase producing Escherichia coli isolate 209285 to MIC for extended-spectrum beta-lactamase producing Escherichia coli isolate 209285 in presence of BPL; assay type: functional
[28] = test system: Escherichia coli; test: Selectivity index, ratio of MIC for against extended-spectrum beta-lactamase producing Escherichia coli isolate 208687 to MIC for extended-spectrum beta-lactamase producing Escherichia coli isolate 208687 in presence of BPL; assay type: functional
[29] = test system: Pseudomonas aeruginosa; test: Selectivity index, ratio of MIC for against IMP-4 producing Pseudomonas aeruginosa isolate 207272 to MIC for against IMP-4 producing Pseudomonas aeruginosa isolate 207272 in presence of BPL; assay type: functional
[30] = test system: Escherichia coli; test: Antibacterial activity against Escherichia coli isolate 210737 after 18 hrs by CLSI broth microdilution method; assay type: functional; conditions: isolate 210737, 18 h
[31] = test system: Pseudomonas aeruginosa; test: Selectivity index, ratio of MIC for against IMP-4 producing Pseudomonas aeruginosa isolate 209321 to MIC for against IMP-4 producing Pseudomonas aeruginosa isolate 209321 in presence of BPL; assay type: functional
[32] = test system: Pseudomonas aeruginosa; test: Antibacterial activity against IMP-4 producing Pseudomonas aeruginosa isolate 208247 after 18 hrs in presence of BPL by CLSI broth microdilution method; assay type: functional; conditions: isolate 208247, 18 h; outline: as §1
[33] = test system: Escherichia coli; test: Selectivity index, ratio of MIC for against extended-spectrum beta-lactamase producing Escherichia coli isolate 212648 to MIC for extended-spectrum beta-lactamase producing Escherichia coli isolate 212648 in presence of BPL; assay type: functional
[34] = Metabolic bioavailability in human liver microsomes at 0.1 uM pre-incubated with compound followed by NADPH addition and measured after 60 mins by LC-MS/MS analysis; assay type: ADME, microsome
[35] = test system: Escherichia coli; test: Antibacterial activity against extended-spectrum beta-lactamase producing Escherichia coli isolate 209285 after 18 hrs in presence of BPL by CLSI broth microdilution method; assay type: functional; conditions: isolate 209285, 18 h; outline: as §1

MIC [2] | MIC [3] | MIC [4] | half-life at 0.1 µM [5] | MIC [7] | MIC [8] | MIC [9] | MIC [10] | MIC [11] | MIC [12] | MIC [13] | MIC [14] | MIC [17] | MIC [18] | half-life at 0.1 µM [19] | MIC [20] | Structure (SMILES) | Selectivity Index [1] | Selectivity Index [6] | Selectivity Index [15] | Selectivity Index [16] | also measured
4 µg/mL | 8 µg/mL | 0.25 µg/mL | 10.3 h | 8 µg/mL (≈ 13.6 µM) | 32 µg/mL (≈ 54.3 µM) | 0.5 µg/mL (≈ 0.848 µM) | 2 µg/mL | 8 µg/mL (≈ 13.6 µM) | 8 µg/mL (≈ 13.6 µM) | 0.25 µg/mL | 1 µg/mL (≈ 1.7 µM) | 0.25 µg/mL | 0.5 µg/mL (≈ 0.848 µM) | 2.93 h | 0.5 µg/mL | CC(C)C(O/N=C(\C(=O)N[C@@H]1C(=O)N(S(=O)(=O)O)[C@@H]1COC(N)=O)c1csc(N)n1)c1cc(=O)c(O)cn1O (stereo not given in full) | 1 | 1 | 2 | 1 | Selectivity Index [21]: 1; MIC [22]: 0.5 µg/mL (≈ 0.848 µM); Selectivity Index [23]: 4; MIC [24]: 0.25 µg/mL; MIC [25]: 1 µg/mL (≈ 1.7 µM); MIC [26]: 4 µg/mL; Selectivity Index [27]: 4; Selectivity Index [28]: 2; Selectivity Index [29]: 2; MIC [30]: 0.25 µg/mL (≈ 0.424 µM); Selectivity Index [31]: 2; MIC [32]: 4 µg/mL; Selectivity Index [33]: 4; Fh at 1 h, 0.1 µM [34]: 62.2%; MIC [35]: 0.125 µg/mL
4 µg/mL | 4 µg/mL | 0.25 µg/mL | 1.2 h | 8 µg/mL (≈ 14.2 µM) | 32 µg/mL (≈ 56.6 µM) | 0.5 µg/mL (≈ 0.885 µM) | 4 µg/mL | 8 µg/mL (≈ 14.2 µM) | 4 µg/mL (≈ 7.08 µM) | 0.25 µg/mL | 0.5 µg/mL (≈ 0.885 µM) | 0.25 µg/mL | 0.5 µg/mL (≈ 0.885 µM) | 3.15 h | 0.5 µg/mL | CC(C)C(O/N=C(\C(=O)N[C@@H]1C(=O)N(S(=O)(=O)O)[C@@H]1CCl)c1csc(N)n1)c1cc(=O)c(O)cn1O (stereo not given in full) | 2 | 4 | 4 | 1 | Selectivity Index [21]: 1; MIC [22]: 1 µg/mL (≈ 1.77 µM); Selectivity Index [23]: 4; MIC [24]: 0.5 µg/mL; MIC [25]: 2 µg/mL (≈ 3.54 µM); MIC [26]: 8 µg/mL; Selectivity Index [27]: 1; Selectivity Index [28]: 2; Selectivity Index [29]: 2; MIC [30]: 1 µg/mL (≈ 1.77 µM); Selectivity Index [31]: 1; MIC [32]: 8 µg/mL; Selectivity Index [33]: 4; Fh at 1 h, 0.1 µM [34]: 63.9%; MIC [35]: 0.5 µg/mL
